Hits are enriched below; roughly 3.1% of the tested compounds scored in any of these assays.
FN deposit inh: inhibitors of fibronectin matrix deposition, primary screen, AH1F cells, Alexa488-fibronectin fluorescence, plate reader. AH1F fibroblasts, overnight. inhibition, % at 12.6 µM. 350,000 tested, 0.086% active. AID 743247, 2014;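 active = mean inhibition across replicates of 30% or more, regardless of how many single replicates reach that level; inconclusive = mean under 30% yet at least half of replicates reach 30%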
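Material – AH1F fibroblast monolayer, labelled fibronectin deposition · Reagent – labelled fibronectin 24 nM · Timing – 1 h adhesion, overnight exposure · Measured by – fluorescence at 485 nm excitation, 525 nm emission · Read-out – inhibition of fibronectin deposition signal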
EWS-Fli block: EWS/Fli-driven NR0B1 reporter inhibitors, primary screen, A673 cells, NR0B1 luciferase, luminescence, MLPCN library | viability-normalised | inhibition, % at 12.6 µM | 350,000 tested, 0.67% active;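 active = mean inhibition of at least 50% after viability correction, with every replicate also passing that limit; inconclusive = mean reaches 50% but only one of two replicates passes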;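 note: firefly luciferase signal divided by Alamar Blue viability fluorescence both relative to DMSO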
Env fusion inh: inhibitors of HIV-1 Env-driven cell-cell fusion, primary screen, HeLa-JRFL effector, CEM21 target cells, luciferase; inhibition, % at 12.3 µM; 360,000 tested, 1.1% active; AID 651610, 2012;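 active = mean replicate inhibition score of at least 50 and every replicate individually at or above 50; inconclusive = only one of the two criteria met; inactive = mean below 50 and not all replicates reaching 50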
PGC1a acetyl inh: inhibitors of PGC1a acetylation signal, primary screen, cell-based, U2OS, AlphaScreen, inhibitor mode; AlphaScreen anti-acetyl-lysine; with virally co-expressed GCN5 acetyltransferase; inhibition, % at 15.6 µM; 350,000 tested, 0.17% active;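 active = every replicate shows inhibition of at least 40%; inconclusive = mean inhibition at least 40% but some replicate below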
FGF22 binding-1: binders of human FGF22 protein, primary screen, FGF22 synaptogenesis inhibitor project, biophysical, thermal shift, single point; activity (Tm shift, normalised), % at 9.99 µM; AID 651658, 2012; 340,000 tested, 1.5% active; recombinant FGF22 thermal shift, SYPRO orange fluorescence; percent of sucrose octasulfate shift, DMSO zero;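 active = mean Tm shift, scaled 0 neutral to 100 positive control, at about 1.3% or above, every replicate too, limit read from the data; inconclusive = no clear call, values can overlap the other calls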
Target sequence (Q9HCT0 whole entry, looked up): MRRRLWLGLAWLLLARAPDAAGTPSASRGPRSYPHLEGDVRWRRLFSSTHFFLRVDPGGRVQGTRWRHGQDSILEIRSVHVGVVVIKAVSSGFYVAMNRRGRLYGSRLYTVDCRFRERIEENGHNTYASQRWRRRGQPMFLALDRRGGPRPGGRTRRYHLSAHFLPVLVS
PAX8 reporter: inhibitors of PAX8-driven TPO luciferase reporter, primary screen, RMG-I cells, single concentration. SteadyGlo, 24 h. inhibition, % at 12.6 µM. 360,000 tested, 1.2% active. AID 652154, 2013;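 active = mean replicate inhibition at least 60% with every replicate also reaching 60%; inconclusive = only one of the two criteria is met; inactive = mean below 60% and not all replicates reaching 60%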;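 note: luciferase light reporting Pax8 driven TPO promoter activity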
FGF22 binding-2: binders of human FGF22 protein, dose response, FGF22 synaptogenesis inhibitor project, biophysical, thermal shift, cherry-pick retest; shares compounds with FGF22 binding-1; recombinant FGF22 thermal shift, SYPRO orange fluorescence; thermal shift activity, °C (ΔTm) at 38 µM; 1,000 tested, 2% active; AID 720646, 2013;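 active = fitted rise in melting shift crosses a set limit at or below the top valid dose tested; inconclusive = flat fit at mid-level activity, or a poor quality fit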
SYPRO no-protein: compound-only thermal shift signal without protein, dose response, artefact control for FGF22 binder project, biochemical, cherry-picked samples, RT-PCR instrument | shares compounds with FGF22 binding-1 | compound-only SYPRO orange thermal shift counter-screen, no protein | AC50, µM (highest dose often 38 µM) | 1,000 tested, 2% active | AID 743019, 2013;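 active = rising signal whose fitted curve reaches the 0.54 level within the top valid dose, showing a melting point, actives reach about 13 µM in these data; inactive = the rest, including activity in the opposite direction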; note: value is where the raw curve crosses a fixed level and not half-maximal
A number is an active result; - = inactive; ? = inconclusive; . = no result shown; ! = not active in a repeat.

SMILES	FN deposit inh	EWS-Fli block	Env fusion inh	PGC1a acetyl inh	FGF22 binding-1	PAX8 reporter	FGF22 binding-2	SYPRO no-protein
C[C@H]1CN([C@@H](C)CO)C(=O)c2cccc(NS(C)(=O)=O)c2O[C@H]1CN(C)C(=O)Nc1cccc2ccccc12	.	.	-	-	-	-	.	.
CN1C(=O)c2cc(NC(=O)c3cccc(F)c3)ccc2OC[C@H]2O[C@@H](CC(=O)NCc3ccccc3)CC[C@H]21	-	-	-	-	1.7	-	-	-
COc1ccc(NC(=O)N(C)C[C@@H]2Oc3ccc(NC(=O)Cc4ccccc4)cc3CC(=O)N([C@H](C)CO)C[C@@H]2C)cc1	.	-	-	-	.	-	.	.
CO[C@H]1CN(C)C(=O)c2ccc(NC(=O)c3ccc(-c4ccccc4)cc3)cc2OC[C@H](C)NC[C@@H]1C	-	.	.	-	.	-	.	.
CC(C)NC(=O)Nc1ccc2c(c1)C(=O)N(C)[C@H]1CC[C@@H](CC(=O)NCC3CCCCC3)O[C@H]1CO2	-	-	-	-	-	-	.	.
CC(=O)N1[C@@H](CO)[C@@H]2c3ccccc3N(C(=O)c3ccc(F)cc3)C[C@@H]21	-	-	.	-	1.8	-	-	-
O=C(Nc1ccc2ccccc2c1)c1cccc([N+](=O)[O-])c1	-	-	-	-	-	-	.	.
CNC[C@H]1Oc2ccc(NC(=O)Cc3cn(C)c4ccccc34)cc2C(=O)N([C@H](C)CO)C[C@H]1C	.	-	-	-	3.7	-	.	-
COc1ccc(CCn2c(C3CCCCC3)nc3c(c(=O)c4ccccc4n3C)c2=O)cc1OC	-	-	-	-	-	-	.	.
COc1ccc(S(=O)(=O)Nc2ccc3c(c2)[C@@H]2C[C@H](CC(=O)O)O[C@H](CO)[C@@H]2O3)cc1	-	-	.	-	-	.	.	.
O=C(Nc1ccc(F)cc1)N[C@H]1CC[C@@H](CCn2cc(-c3ccccc3F)nn2)O[C@H]1CO	-	-	-	-	1.4	.	-	-
N#C[C@H]1[C@@H](c2ccc(-c3cccnc3)cc2)[C@@H](CO)N1C(=O)Nc1ccc(F)cc1	-	-	.	-	-	-	.	.
COCC(=O)N1CC(=O)N2[C@H](CO)[C@H](c3ccc(Br)cc3)[C@H]2C1	.	-	.	-	1.6	-	-	-
O=C(Nc1ccc(S(=O)(=O)NCc2ccccc2)cc1)c1ccccc1[N+](=O)[O-]	-	-	-	.	2.4	-	-	-
CO[C@@H]1CN(C)C(=O)c2cc(NC(=O)Cc3ccccc3)ccc2OC[C@H](C)NC[C@@H]1C	-	-	-	-	-	-	.	.
Cc1nc(-c2cccc(NC(=O)c3cccs3)c2)cs1	-	.	-	-	.	-	.	.
C[C@@H]1CN([C@@H](C)CO)C(=O)c2cc(NC(=O)Nc3ccc(C(F)(F)F)cc3)ccc2O[C@@H]1CN(C)Cc1ccc(C(=O)O)cc1	.	-	.	-	2.5	.	-	-
COc1cc(NC(=O)C(C)C)ccc1NC(=O)c1ccco1	.	-	.	.	-	.	.	.
Cc1ccc(Cl)cc1N1CCN(C(=O)Cc2c(C(=O)O)[nH]c3ccc(Cl)cc23)CC1	-	-	-	-	7.4	-	-	-
COC(=O)c1cc(OC)c(OC)cc1NC(=O)c1ccccc1C	-	-	-	-	8.5	-	-	-
CCC(=O)Nc1ccc2c(c1)C(=O)N(C)C[C@@H](OC)[C@H](C)CN(C(=O)COC)[C@H](C)CO2	-	-	.	-	-	-	.	.
Oc1ccc(-c2nc3ccccc3s2)c(O)c1	-	-	-	.	1.3	-	-	-
Cc1cccnc1NC(=O)CCCN1C(=O)c2ccccc2C1=O	.	-	.	-	17	.	-	-
CC(=O)c1c(C)nc(-c2ccc(OCC(=O)Nc3ccc(F)cc3)cc2)n1O	-	-	-	.	2.3	-	-	-
CC1(C(=O)NS(=O)(=O)c2ccc(Cl)cc2)CCN1C(=O)Cc1ccc(Cl)cc1Cl (stereo unspecified)	-	-	.	-	1.5	-	-	-
SMILES	FN deposit inh	EWS-Fli block	Env fusion inh	PGC1a acetyl inh	FGF22 binding-1	PAX8 reporter	FGF22 binding-2	SYPRO no-protein
O=C(C[C@@H]1CC[C@@H]2[C@H](COC[C@H](O)CN2CCc2ccccc2)O1)NCCCN1CCOCC1	-	-	-	-	-	-	.	.
C[C@H](CO)N1C[C@H](C)[C@@H](CN(C)S(=O)(=O)c2ccccc2)Oc2ccc(NS(=O)(=O)c3cn(C)cn3)cc2C1=O	-	-	-	-	2.3!	-	-	-
CCCC#Cc1cnc2c(c1)C(=O)N([C@H](C)CO)C[C@@H](C)[C@H](CN(C)C(=O)C1CCC1)O2	.	-	-	-	-	.	.	.
O=C(NCC[C@H]1CC[C@H](NC(=O)C2CCOCC2)[C@@H](CO)O1)Nc1ccc(Cl)cc1	.	-	-	-	1.5	-	-	-
Cc1ccc(S(=O)(=O)N2C[C@@H]3[C@H]4CC[C@H](C4)[C@@H]3[C@@H](C)[C@@H]2c2cccn2Cc2ccccc2)cc1	-	-	-	.	-	-	.	.
CCN(CCn1cccn1)C(=O)CC1C(=O)NCCN1Cc1ccc(OC)c(OC)c1 (stereo unspecified)	-	-	-	.	-	-	.	.
Cc1cc(C)c(C)c(S(=O)(=O)Nc2ccccc2C(=O)O)c1C	-	-	-	-	1.4	-	-	-
Cc1cc(O)cc(C)c1Cl	-	-	-	-	-	-	.	.
Cc1cc(C)cc(NS(=O)(=O)c2cc3[nH]c(=O)c(=O)[nH]c3cc2C)c1	-	-	-	.	1.7	-	-	-
Cc1cnc(NC(=O)CN2C(=O)C3CC=CCC3C2=O)s1 (stereo unspecified)	-	.	-	.	.	.	.	.
O=C(c1cnccn1)N1CC(=O)N2[C@H](CO)[C@@H](c3ccc(C#CC4CC4)cc3)[C@@H]2C1	-	-	.	-	.	.	.	.
CC1(C(=O)NS(=O)(=O)Cc2cccc(Cl)c2)CCN1C(=O)C1(c2ccc(Cl)cc2)CCC1 (stereo unspecified)	-	-	.	-	1.5	-	.	-

Screening data: PubChem, Broad Institute
